Test results reported in ChEMBL document CHEMBL4118047, “Antiplasmodial Sesquiterpenoid Lactones from Trichospira verticillata: Structure Elucidation by Spectroscopic Methods and Comparison of Experimental and Calculated ECD Data” (J Nat Prod, 2017).

Experiments:
[1] = system: A2780; assay: Antiproliferative activity against human A2780 cells after 2 days by alamar blue assay; type: functional, cell-based; details: A2780, 48 h
[2] = system: Plasmodium falciparum; assay: Antiplasmodial activity against Plasmodium falciparum Dd2 after 72 hrs by SYBR Green I dye-based assay; type: functional, organism-based; details: Dd2, 72 h
Outline: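 Ring-stage Dd2 cultures at 1% hematocrit and 1% parasitemia grown 72 h at 37 °C under 5.05% CO₂/4.93% O₂/90.2% N₂ with increasing drug concentrations. Viability read by SYBR Green I DNA quantitation in lysis buffer (0.4 μL dye/mL). IC₅₀ by nonlinear regression. Mean of three independent determinations, each in duplicate, ±SEM.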

[3] = system: HEK293; assay: Cytotoxicity against HEK293 cells assessed as reduction in cell viability after 24 hrs by resazurin dye based assay; details: Homo sapiens, HEK293, 24 h
Outline: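 10,000 HEK293 cells per well allowed to adhere, then medium replaced with medium containing varying compound amounts for 24 h. Resazurin sodium salt (0.125 mg/mL, 10 μL per well) added for 2 h. Viability from fluorescence at 585 nm, excitation 540 nm.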

| SMILES | IC50 [1] [µM] | IC50 [2] [µM] | IC50 [3] [µM] |
| --- | --- | --- | --- |
| C=C(C)C(=O)O[C@H]1C/C(C)=C\C(=O)/C=C(C)/C=C2/OC(=O)C(COC(C)=O)=C21 | 0.21 | 1.49 | 3.5 |
| C=C(C)C(=O)O[C@H]1C/C(C)=C\C(=O)/C=C(\C)[C@@H](O)[C@@H]2OC(=O)C(COC(C)=O)=C12 |  | 37.1 | 56 |
| C[C@@H]1CC[C@H]2[C@@H](C)C(=O)O[C@@H]3O[C@@]4(C)CC[C@@H]1[C@]32OO4 [ARTEMISININ] |  | 0.007 |  |

Further lines, with some results ahead:

| IC50 [1] [µM] | IC50 [2] [µM] | SMILES | IC50 [3] [µM] |
| --- | --- | --- | --- |
|  | 12.1 | C=C(C)C(=O)O[C@H]1C/C(C)=C\C(=O)C[C@@]2(C)O[C@H]2[C@H]2OC(=O)C(COC(C)=O)=C12 | 23.8 |
|  | 44.3 | C=C(C)C(=O)O[C@@H]1C/C(C)=C\[C@@]2(O)C=C(C)[C@H](O2)[C@H]2OC(=O)C(COC(C)=O)=C12 | 58.8 |
